Positions count from the first letter of the chain named. Numbered stars: 1 amine (or outer) side, 2 acyl side, 3 side chain; on linkers, the order of the positions; unused ones are H or OH. Square brackets hold non-standard residues; d marks the D form. Peptide text beside a SMILES is read from it. * marks the point of attachment. Isonicotinoyl(2-(4-Me-2-Py)) = Cc1ccnc(-c2cc(C(=O)*)ccn2)c1; X1 = O=C([C@H](Cc1c(F)cc(O)c(F)c1F)N[*:1])[*:2]
What was measured:
wt-α2 = target: T1, wt-α2 (Escherichia coli, UniProt P00452); assay: Flash-quench transient absorption: •F3Y radical in presence of wt-α2; assay type: biochemical
T1 sequence (P00452 1-761): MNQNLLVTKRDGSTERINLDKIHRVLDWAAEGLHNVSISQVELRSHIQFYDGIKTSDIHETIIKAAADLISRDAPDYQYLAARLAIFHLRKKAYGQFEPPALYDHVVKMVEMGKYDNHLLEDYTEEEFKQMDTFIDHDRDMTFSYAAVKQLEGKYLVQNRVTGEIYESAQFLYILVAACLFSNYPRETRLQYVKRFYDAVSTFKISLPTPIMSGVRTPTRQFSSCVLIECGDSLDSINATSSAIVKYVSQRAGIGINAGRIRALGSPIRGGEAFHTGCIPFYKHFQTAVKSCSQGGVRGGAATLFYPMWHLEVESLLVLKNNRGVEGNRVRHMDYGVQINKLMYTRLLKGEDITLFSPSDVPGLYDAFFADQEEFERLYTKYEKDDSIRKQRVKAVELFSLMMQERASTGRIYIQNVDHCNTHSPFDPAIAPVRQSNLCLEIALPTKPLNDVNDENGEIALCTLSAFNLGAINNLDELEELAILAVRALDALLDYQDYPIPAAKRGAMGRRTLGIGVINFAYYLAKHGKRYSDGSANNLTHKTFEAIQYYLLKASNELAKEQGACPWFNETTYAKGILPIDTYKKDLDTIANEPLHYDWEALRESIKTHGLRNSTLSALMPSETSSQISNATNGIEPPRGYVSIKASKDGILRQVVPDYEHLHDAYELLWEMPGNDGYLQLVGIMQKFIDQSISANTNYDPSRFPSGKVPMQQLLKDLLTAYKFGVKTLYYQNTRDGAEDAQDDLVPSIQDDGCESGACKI

α2 mutants = assay: Charge-separated state lifetime in presence of α2 proteins; assay type: physicochemical, Escherichia coli; conditions: each of the protein mutants, in words
[1] = Flash-quench transient absorption: •F3Y radical of free peptide; assay type: physicochemical
Method in brief: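 Free Re-labelled test peptide (50 μM) with 1 mM Ru(NH3)6Cl3 flash quencher, 1 mM CDP and 3 mM ATP in 50 mM borate, pH 8.3, 15 mM MgSO4, 5% glycerol. Samples were equilibrated 3 min at 23 °C and flowed through the cuvette, then excited with a 7 ns 355 nm pulse. Spectra averaged three data sets with FFT noise filtering. Kinetic traces were fitted by weighted least squares; errors are one SD.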

C439S-α2 = target: T2, C439S-α2 (Escherichia coli, UniProt P00452, C439S); assay: Flash-quench transient absorption: •F3Y radical in presence of C439S-α2; assay type: biochemical
T2 sequence (P00452 1-761 C439S): T1 sequence (P00452 1-761) with C439S

Y731F-α2 = target: T3, Y731F-α2 (Escherichia coli, UniProt P00452, Y731F); assay: [Re^I]* emission lifetime of peptide bound to Y731F-α2; assay type: binding; conditions: 10 μM peptide, 20 μM α2, pH 8.3
T3 sequence (P00452 1-761 Y731F): T1 sequence (P00452 1-761) with Y731F
Method in brief: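 Time-resolved [Re] emission, monitored at 610 nm. Samples held 10 μM Re-labelled test peptide, 200 μM Ru(NH3)6Cl3, 1 mM CDP and 3 mM ATP in 50 mM sodium borate, pH 8.3, 15 mM MgSO4, 5% glycerol. For the bound state, 20 μM His6-tagged E. coli α2 mutant was added. Samples were equilibrated 3 min at 23 °C and measured while flowing. Lifetimes came from weighted least-squares fits of averaged traces.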

[2] = C439S-α2, average across three wavelengths (395, 410, 425 nm)

Compound: CC[C@H](C)[C@H](NC(=O)[C@H](CCC(N)=O)NC(=O)CNC(=O)[C@@H](NC(=O)[C@H](CC(C)C)NC(=O)[C@H](Cc1c(F)cc(O)c(F)c1F)NC(=O)c1ccnc(-c2cc(C)ccn2)c1)C(C)C)C(=O)N[C@@H](CC(=O)O)C(=O)N[C@@H](CO)C(=O)N[C@@H](CCC(=O)O)C(=O)N[C@H](C(=O)N[C@@H](CC(=O)O)C(=O)N[C@H](C(=O)N[C@@H](CC(=O)O)C(=O)N[C@@H](CC(=O)O)C(=O)N[C@@H](CC(C)C)C(=O)N[C@@H](CO)C(=O)N[C@@H](CC(N)=O)C(=O)N[C@@H](Cc1ccccc1)C(=O)N[C@@H](CCC(N)=O)C(=O)N[C@@H](CC(C)C)C(=O)O)[C@@H](C)O)C(C)C [[Re]–F3Y–βC19] ({Isonicotinoyl(2-(4-Me-2-Py))}-[X1]LVGQIDSEVDTDDLSNFQL-OH; N-terminus and C-terminus assumed)
- •F3Y radical decay profile (in words) (wt-α2; wt-α2): biexponential decay owing to the contribution of a significantly shorter lifetime component
- injection rate (wt-α2; wt-α2, Eq. 1: kox = 1/τon − 1/τoff): (3 ± 2) × 10^5 s^−1
- •F3Y lifetime, short phase (wt-α2; wt-α2, averaged across wavelengths): 3.0 ± 1.4 μs
- •F3Y lifetime, long phase (wt-α2; wt-α2, averaged across wavelengths, 50 μM peptide, 100 μM α2, 1 mM Ru(NH3)6Cl3, 1 mM CDP, 3 mM ATP, borate pH 8.3): 15.4 ± 0.5 μs
- charge-separated state lifetime vs protein mutant (α2 mutants): Identical lifetimes
- fast time component, recombination of charge-separated state ([1]; flash quench, 20 mol equiv Ru(NH3)6Cl3, λdet 425 nm): 100 ns
- •F3Y lifetime τ395 ([1]; free peptide, 395 nm, monoexponential, 50 μM peptide, 1 mM Ru(NH3)6Cl3, 1 mM CDP, 3 mM ATP, 15 mM MgSO4, 5% glycerol, 50 mM borate pH 8.3, average of 3–6 data sets): 14.7 ± 0.2 μs
- •F3Y lifetime τ410 ([1]; free peptide, 410 nm, monoexponential, 50 μM peptide, 1 mM Ru(NH3)6Cl3, borate pH 8.3, average of 3–6 data sets): 13.5 ± 0.2 μs
- •F3Y lifetime τ425 ([1]; free peptide, 425 nm, monoexponential, 50 μM peptide, 1 mM Ru(NH3)6Cl3, borate pH 8.3, average of 3–6 data sets): 14.5 ± 0.4 μs
- photochemical yield of •F3Y formation ([1]; optimized flash-quench system, 20 mol equiv Ru(NH3)6Cl3, calculated, see SI): 4.9%
- •F3Y radical decay profile (in words) (C439S-α2; C439S-α2): biexponential decay owing to the contribution of a significantly shorter lifetime component
- •F3Y radical decay: small amplitude component ("on" state) (C439S-α2; C439S-α2): 20%
- amplitude of long phase (C439S-α2; C439S-α2, 395 nm): 81%
- amplitude of short phase (C439S-α2; C439S-α2, 395 nm): 19%
- •F3Y lifetime, short phase (C439S-α2; C439S-α2, 395 nm, biexponential): 2.2 ± 1 μs
- •F3Y lifetime, long phase (C439S-α2; C439S-α2, 395 nm, biexponential, 50 μM peptide, 100 μM C439S-α2, 1 mM Ru(NH3)6Cl3, 1 mM CDP, 3 mM ATP, borate pH 8.3): 17.3 ± 0.9 μs
- •F3Y lifetime, "off" state (C439S-α2; [2]): 16.9 ± 0.7 μs
- •F3Y lifetime, "on" state (C439S-α2; [2]): 2.5 ± 1.0 μs
- [Re^I]* emission lifetime, "on" state (Y731F-α2): 29 ns
